Fh CTSL1 inh = counter-screen for PFM18AAP inhibitors: inhibitors of F. hepatica cathepsin L1 | recombinant F. hepatica cathepsin L1, Z-Leu-Arg-MCA fluorescence | inhibition, % at 5.96 µM | 300,000 tested, 0.49% active | AID 1906;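 active means inhibition above the mean of all tested compounds plus 3 SD, set per screening campaign, cut at about 17% in these data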;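 further: 0% = plate median of test compound wells and 100% = 1 µM Z-Phe-Ala-diazomethylketone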
PAD4 FP inh = blocks human protein arginine deiminase 4. recombinant PAD4, RCA probe fluorescence polarization. inhibition, % at 6.36 µM. 330,000 tested, 0.41% active;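 active means percent inhibition above a cutoff equal to the mean of all tested compounds plus 3 SD, cut at about 15% in these data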;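 further: 0% = PAD4 with RCA probe and DMSO and 100% = probe without PAD4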
PP5 inh = inhibitors of human protein phosphatase 5 (PP5). inhibition, % at 6.7 µM. 320,000 tested, 0.18% active. P53041. purified PP5c, OMFP substrate fluorescence;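 active means inhibition above the campaign's mean inhibition across all tested compounds plus 3 SD, cut at about 9.5% in these data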;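 further: 0% = DMSO only and 100% = 100 µM cantharidin control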
Target sequence (P53041 whole entry, looked up): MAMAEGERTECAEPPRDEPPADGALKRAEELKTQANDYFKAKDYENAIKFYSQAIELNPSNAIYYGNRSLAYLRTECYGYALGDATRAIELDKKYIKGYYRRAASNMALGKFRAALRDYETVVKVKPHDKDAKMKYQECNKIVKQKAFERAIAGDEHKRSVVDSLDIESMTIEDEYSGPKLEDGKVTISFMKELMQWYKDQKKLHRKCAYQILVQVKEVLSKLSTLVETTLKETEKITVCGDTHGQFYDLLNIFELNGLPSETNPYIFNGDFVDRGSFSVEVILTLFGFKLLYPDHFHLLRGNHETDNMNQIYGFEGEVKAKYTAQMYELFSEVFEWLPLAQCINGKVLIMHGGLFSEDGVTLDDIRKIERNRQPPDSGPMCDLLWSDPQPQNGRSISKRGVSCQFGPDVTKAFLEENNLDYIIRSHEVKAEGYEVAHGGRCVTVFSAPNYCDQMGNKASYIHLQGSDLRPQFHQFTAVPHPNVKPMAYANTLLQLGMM
UCH37 DUB inh = human UCH37 deubiquitinating enzyme inhibition. Q9Y5K5. purified proteasome/UCH37, Ub-AMC cleavage fluorescence. inhibition, % (no concentration beside the values). 330,000 tested, 0.33% active. AID 588478;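 active means mean inhibition over replicate wells above about 20%, limit read from the data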;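 further: 0% = compound-free wells with enzyme and 100% = wells lacking proteasome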
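Signal – fluorescence, ex 355 nm, em 460 nm · System – Proteasome-bound UCH37 · Input – 0.15 nM proteasome as dispensed · Timing – 30 min preincubation with enzyme, 25 min cleavage at room temperature · Read-out basis – percent inhibition of cleavage signal versus uninhibited and no-proteasome wells · Medium – Tris-HCl pH 7.4 with ATP-MgCl2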
GSTO1 counter = counter-screen for RBBP9 inhibitors: inhibitors of human GSTO1; P78417; recombinant GSTO1, activity-based probe fluorescence polarization; inhibition, % at 5.96 µM; 300,000 tested, 1.1% active; AID 1974;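 active means inhibition above the campaign mean inhibition plus 3 SD, cut at about 35% in these data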;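 further: 0% = GSTO1-1 with DMSO and 100% = wells lacking GSTO1-1 enzyme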
Apaf-1 inh = blocks human Apaf-1 apoptosome activity; inhibition, % at 20 µM; 330,000 tested, 0.71% active; O14727; reconstituted apoptosome caspase-3 activity, DEVD-Rh110 fluorescence; active means inhibition of at least 40% at 20 µM;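 further: plate controls were DMSO wells for no effect and DEVD-CHO caspase inhibitor wells for full effect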
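System: Apoptosome proteins | Medium: Hepes pH 7.5 with detergent and BSA | Also added: Cytochrome c trigger plus (Z-DEVD)2-Rh110 caspase-3 substrate | Incubation: 30 min compound preincubation, 50 min activation, room temperature | Detection: Rhodamine 110 fluorescence at Ex 480/Em 540 nm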
The depositor's hits bear a star; i = inactive; x = not tested or not shown. An excerpt weighted towards active compounds, which were near 2% of everything screened.

SMILES | Fh CTSL1 inh | PAD4 FP inh | PP5 inh | UCH37 DUB inh | GSTO1 counter | Apaf-1 inh
CC(C)(C)c1ccc(NS(=O)(=O)c2ccc(N)cc2)cc1 | -4 | -3 | 2 | 3 | 36* | 11
O=C1NCCN1C(=O)c1cccc(Cl)c1 | 19* | -1 | 0 | 2 | 0 | 12
CC(C)CCOC(=O)/C(=C/c1ccco1)NC(=O)/C=C/c1ccccc1 | 22* | -2 | 1 | 2 | -4 | -1
Cc1c(O)ccc2cc(S(=O)(=O)c3ccccc3)c(=O)oc12 | 6 | 0 | -2 | i | 1 | 11
O=C(c1ccccc1)C1C(=O)c2ccccc2C1=O | -1 | -19 | 1 | 31* | -17 | -14
Oc1oc(-c2ccccc2)nc1C=NCc1ccncc1 | 36* | -2 | 1 | 16 | -5 | 6
Cc1cccc(C(=O)Nc2ccc(C(=O)NN=Cc3cccnc3)cc2)c1 | x | x | x | 1 | x | x
COc1cc(-c2nc(C(=O)NC3CCN(Cc4ccccc4)CC3)cc3c2[nH]c2ccccc23)cc(OC)c1OC | 2 | 1 | 7 | -37 | -24 | 41*
Cc1ccc(C(=O)c2ccc([N+](=O)[O-])cc2)cc1 | 1 | -2 | 3 | 0 | 8 | -8
Oc1ccc(C[C@@H]2CNCCN2CCc2cc(C(F)(F)F)cc(C(F)(F)F)c2)cc1 | -1 | -2 | 0 | -1 | 3 | 32
Cc1cc(Cl)ccc1NC(=O)C(=O)NN=Cc1ccc2c(c1)OCO2 | x | x | x | -23 | x | x
CC(C)(C)OC(=O)N[C@@H](Cc1ccccc1)c1nnc(SCC(=O)O)o1 | 29* | -1 | 3 | 2 | 2 | 1
C#CCOCCOCCOCCNc1nc(N2CCN(C(=O)CCCCCCCCCCNC(=O)[C@H](CO)n3cc(CCCSC)nn3)CC2)nc(N2CCN(C(=O)CCCCCCCCCCNC(=O)[C@@H]([C@H](C)O)n3cc(C)nn3)CC2)n1 | 9 | 5 | 2 | x | -35 | 32
CCN(CC)S(=O)(=O)c1cccc(NC(=O)COC(=O)CNC(=O)c2cccc(F)c2)c1 | 18* | 4 | -1 | 5 | 24 | -10
COc1cccc(C=NNC(=O)C(C)Cn2cnc3ccccc32)c1 (configuration not stated) | x | x | x | 5 | x | x
FC(F)Oc1ccc(C=NN2CCCCC2)c(OC(F)F)c1 | x | x | x | 0 | x | x
O=C(Nc1ccc2nc(-c3cccs3)[nH]c2c1)c1cccs1 | 17* | -5 | 1 | -10 | -9 | 2
COc1cc(/C=C2\S/C(=N/S(=O)(=O)c3ccc(C)cc3)NC2=O)c([N+](=O)[O-])cc1OC | 7 | -14 | 0 | 20* | 28 | 19
N#CC(=NNc1ccc(Br)cc1)C(=N)N1CCOCC1 | x | x | x | 18 | x | x
C[n+]1cccc(C2C(C#N)=C(N)Oc3c2ccc2ccccc32)c1 (configuration not stated) | 7 | -11 | 4 | 6 | 37* | 38
Cc1nnc(SCc2ccc(F)cc2Cl)s1 | -3 | 0 | 2 | 1 | -7 | -11
N=c1c2c(-c3ccccc3)c(-c3ccccc3)n(Cc3ccccc3)c2ncn1CCCn1ccnc1 | -1 | -2 | 2 | 24* | 11 | 23
Cc1ccc(C(=O)NCCCN2CCOCC2)cc1S(=O)(=O)N1CCOCC1 | x | -2 | 2 | 4 | x | -6
C=CCC1(C=NO)CCOC(C)(C)C1 (configuration not stated) | x | x | x | 6 | x | x
CCc1ccc(-c2cn(-c3nc(C)cc(C)n3)c(=N)o2)cc1 | 61* | 2 | 2 | 5 | -18 | 3
SMILES | Fh CTSL1 inh | PAD4 FP inh | PP5 inh | UCH37 DUB inh | GSTO1 counter | Apaf-1 inh
CC(C)(C)OC(=O)N1CCC(NC(=O)c2nc[nH]c2C(=O)N2CCc3ccccc3C2)CC1 | x | -5 | -2 | 29* | x | 15
CC(=O)c1c2c3c(cccc3n(C)c1=O)C(=O)c1ccccc1-2 | 0 | 12 | 2 | 3 | 9 | 8
O=C(CSc1nnc(-c2cnccn2)n1Cc1ccco1)c1ccc2ccccc2c1 | 4 | -4 | 2 | 3 | 38* | 34
COc1cc2c(C#N)c(N3CCCCC3)nc(N)c2c(N)n1 | 2 | -7 | 5 | -36 | -2 | 97*
O=C1C(Cl)=C(N2CCOCC2)C(=O)N1c1ccc(Br)cc1 | 35* | -6 | 2 | 1 | 1 | 7
FC(F)(F)c1ccc(C2Nc3cccc4cccc(c34)N2)cc1 | x | x | x | 2 | x | 22
C#CCOCCOCCOCCNc1nc(N2CCN(C(=O)[C@H]([C@@H](C)CC)n3cc(CCCN=C(N)N)nn3)CC2)nc(N2CCN(C(=O)[C@H](C)n3cc(CCCN=C(N)N)nn3)CC2)n1 | 3 | -2 | 3 | 1 | 9 | 8
Fc1cccc(Cl)c1CNc1ccc(N2CCCC2)cc1 | -6 | 4 | 3 | 0 | 37* | 48*
COc1ccc(OCC(=O)NN=C2CCc3ccccc32)cc1 | x | x | x | 2 | x | x
O=C(/C=C/c1ccco1)NC(=S)Nc1ccccc1N1CCCC1 | 11 | 1 | 3 | 5 | 12 | 2

Screens deposited in PubChem by several laboratories.
